≈ marks a conversion by molar mass, not a printed value. Calls of active or inactive are those of the source. The calls are words filed in the database; no cut-off is given here.
Experiments:
[1] = Equilibrium solubility in phosphate buffer in absence of 10% Labrasol at pH 7.4; assay type: physicochemical
[2] = Drug metabolism in human hepatic microsomes at 5 uM incubated for 20 mins in presence of NADPH by liquid chromatography-tandem mass spectrometry; assay type: ADME, Microsome; conditions: liver microsomes, read-out: Drug metabolism
[3] = target: T1, Hepatocyte growth factor receptor (Homo sapiens, UniProt P08581); assay: Inhibition of wild type phosphorylated MET (unknown origin) pre-incubated for 30 mins before biotinylated poly(glutamate-alanine-tyrosine) peptide addition and measured after 5 mins by HTRF assay
[4] = Apparent permeability from apical to basolateral side in human Caco2/TC7 cells at 20 uM by liquid chromatography-tandem mass spectrometry; conditions: Caco-2
[5] = target: T2, Cytochrome P450 3A4 (Homo sapiens, UniProt P08684); assay: Inhibition of human recombinant CYP3A4 co-expressed with human P450 reductase and human b5 reductase assessed as reduction in 7-Hydroxyquinoline production using 7-benzyloxyquinoline as substrate and NADPH incubated for 15 mins by fluorimetry; assay type: ADME
[6] = target: T2, Cytochrome P450 3A4; assay: Mechanism based time dependent inhibition of human recombinant CYP3A4 co-expressed with human P450 reductase and human b5 reductase assessed as reduction in 7-Hydroxyquinoline production using 7-benzyloxyquinoline as substrate and NADPH measured every 3 mins for 15 mins by fluorimetry; assay type: ADME; conditions: recombinant enzyme, 0.25 h
[7] = target: Hepatocyte growth factor receptor (Homo sapiens, UniProt P08581, Y1230H); assay: Inhibition of phosphorylated MET Y1230H mutant (unknown origin) pre-incubated for 30 mins before biotinylated poly(glutamate-alanine-tyrosine) peptide addition and measured after 5 mins by HTRF assay
[8] = Equilibrium solubility in phosphate buffer in presence of 10% Labrasol at pH 7.4; assay type: physicochemical; conditions: phosphate buffer with 10% Labrasol
[9] = target: T1, Hepatocyte growth factor receptor; assay: Inhibition of phosphorylated MET in human MKN45 cells assessed as reduction in pMET Y1230/1234/1235 level incubated for 1 hr by ELISA; assay type: cell-based
Method in brief: (§1)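 MKN-45 is a MET-amplified human gastric tumour cell line.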

[10] = system: MKN-45; assay: Antiproliferative activity against human MKN45 cells assessed as reduction in [14C]-thymidine incorporation incubated for 96 hrs by beta counting method; assay type: functional, cell-based; conditions: for IC50: MKN-45, 96 h; method in brief: as §1
[11] = Lipophilicity, log D of the compound by HPLC method; assay type: physicochemical
[12] = target: T1, Hepatocyte growth factor receptor; assay: Binding affinity to MET (unknown origin) by isothermal titration calorimetry
[13] = target: Hepatocyte growth factor receptor (Homo sapiens, UniProt P08581, L1195V); assay: Inhibition of phosphorylated MET L1195V mutant (unknown origin) pre-incubated for 30 mins before biotinylated poly(glutamate-alanine-tyrosine) peptide addition and measured after 5 mins by HTRF assay
[14] = target: Hepatocyte growth factor receptor (Homo sapiens, UniProt P08581, M1250T); assay: Inhibition of phosphorylated MET M1250T mutant (unknown origin) pre-incubated for 30 mins before biotinylated poly(glutamate-alanine-tyrosine) peptide addition and measured after 5 mins by HTRF assay
[15] = Oral bioavailability in mouse; assay type: ADME, organism-based; conditions: in vivo
[16] = target: Tubulin; assay: Binding affinity to tubulin (unknown origin); assay type: protein-complex assay, Homo sapiens
[17] = target: Cyclin-dependent kinase 9 (Homo sapiens, UniProt P50750); assay: Inhibition of CDK9 (unknown origin)
[18] = Genotoxicity in Salmonella typhimurium by Ames test; assay type: toxicity; conditions: salmonella enterica subsp. enterica serovar typhimurium

Sequence of Hepatocyte growth factor receptor (Homo sapiens, UniProt P08581, Y1230H) (P08581 25-1390 Y1230H limits assumed): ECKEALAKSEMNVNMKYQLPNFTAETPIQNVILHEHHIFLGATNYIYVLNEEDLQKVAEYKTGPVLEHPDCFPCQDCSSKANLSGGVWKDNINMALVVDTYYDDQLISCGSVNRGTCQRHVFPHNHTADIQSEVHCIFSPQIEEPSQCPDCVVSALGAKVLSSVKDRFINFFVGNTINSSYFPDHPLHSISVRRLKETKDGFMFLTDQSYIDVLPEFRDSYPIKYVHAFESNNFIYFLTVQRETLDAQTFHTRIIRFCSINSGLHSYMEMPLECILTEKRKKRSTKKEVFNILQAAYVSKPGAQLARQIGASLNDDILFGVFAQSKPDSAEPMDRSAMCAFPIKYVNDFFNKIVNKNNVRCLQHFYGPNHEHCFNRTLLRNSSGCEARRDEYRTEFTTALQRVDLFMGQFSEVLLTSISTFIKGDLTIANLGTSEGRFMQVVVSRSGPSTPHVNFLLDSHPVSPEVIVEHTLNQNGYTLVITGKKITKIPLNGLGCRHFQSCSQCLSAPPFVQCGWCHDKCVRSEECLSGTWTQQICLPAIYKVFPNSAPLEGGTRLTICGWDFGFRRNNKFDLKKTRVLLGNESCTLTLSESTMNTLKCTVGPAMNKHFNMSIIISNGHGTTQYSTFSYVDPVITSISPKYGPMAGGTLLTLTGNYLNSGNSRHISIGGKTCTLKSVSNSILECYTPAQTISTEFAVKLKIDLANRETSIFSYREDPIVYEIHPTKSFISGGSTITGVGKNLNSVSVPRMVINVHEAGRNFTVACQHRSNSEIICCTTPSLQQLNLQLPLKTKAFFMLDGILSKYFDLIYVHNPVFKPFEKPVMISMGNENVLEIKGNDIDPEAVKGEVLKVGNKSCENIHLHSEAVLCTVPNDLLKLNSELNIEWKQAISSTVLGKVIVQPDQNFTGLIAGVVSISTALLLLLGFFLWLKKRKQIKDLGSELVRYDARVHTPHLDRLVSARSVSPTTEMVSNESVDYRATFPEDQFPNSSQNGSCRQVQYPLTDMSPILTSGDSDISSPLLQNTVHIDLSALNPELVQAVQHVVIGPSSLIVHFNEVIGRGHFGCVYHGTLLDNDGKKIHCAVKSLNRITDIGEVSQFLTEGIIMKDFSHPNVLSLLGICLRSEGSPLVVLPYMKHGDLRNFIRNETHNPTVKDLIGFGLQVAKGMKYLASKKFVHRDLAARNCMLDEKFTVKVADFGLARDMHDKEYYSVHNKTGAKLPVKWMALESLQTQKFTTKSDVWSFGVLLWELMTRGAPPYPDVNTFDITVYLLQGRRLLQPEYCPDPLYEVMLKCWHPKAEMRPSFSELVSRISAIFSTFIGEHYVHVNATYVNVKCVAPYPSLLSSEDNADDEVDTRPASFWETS
Sequence of Hepatocyte growth factor receptor (Homo sapiens, UniProt P08581, L1195V) (P08581 25-1390 L1195V limits assumed): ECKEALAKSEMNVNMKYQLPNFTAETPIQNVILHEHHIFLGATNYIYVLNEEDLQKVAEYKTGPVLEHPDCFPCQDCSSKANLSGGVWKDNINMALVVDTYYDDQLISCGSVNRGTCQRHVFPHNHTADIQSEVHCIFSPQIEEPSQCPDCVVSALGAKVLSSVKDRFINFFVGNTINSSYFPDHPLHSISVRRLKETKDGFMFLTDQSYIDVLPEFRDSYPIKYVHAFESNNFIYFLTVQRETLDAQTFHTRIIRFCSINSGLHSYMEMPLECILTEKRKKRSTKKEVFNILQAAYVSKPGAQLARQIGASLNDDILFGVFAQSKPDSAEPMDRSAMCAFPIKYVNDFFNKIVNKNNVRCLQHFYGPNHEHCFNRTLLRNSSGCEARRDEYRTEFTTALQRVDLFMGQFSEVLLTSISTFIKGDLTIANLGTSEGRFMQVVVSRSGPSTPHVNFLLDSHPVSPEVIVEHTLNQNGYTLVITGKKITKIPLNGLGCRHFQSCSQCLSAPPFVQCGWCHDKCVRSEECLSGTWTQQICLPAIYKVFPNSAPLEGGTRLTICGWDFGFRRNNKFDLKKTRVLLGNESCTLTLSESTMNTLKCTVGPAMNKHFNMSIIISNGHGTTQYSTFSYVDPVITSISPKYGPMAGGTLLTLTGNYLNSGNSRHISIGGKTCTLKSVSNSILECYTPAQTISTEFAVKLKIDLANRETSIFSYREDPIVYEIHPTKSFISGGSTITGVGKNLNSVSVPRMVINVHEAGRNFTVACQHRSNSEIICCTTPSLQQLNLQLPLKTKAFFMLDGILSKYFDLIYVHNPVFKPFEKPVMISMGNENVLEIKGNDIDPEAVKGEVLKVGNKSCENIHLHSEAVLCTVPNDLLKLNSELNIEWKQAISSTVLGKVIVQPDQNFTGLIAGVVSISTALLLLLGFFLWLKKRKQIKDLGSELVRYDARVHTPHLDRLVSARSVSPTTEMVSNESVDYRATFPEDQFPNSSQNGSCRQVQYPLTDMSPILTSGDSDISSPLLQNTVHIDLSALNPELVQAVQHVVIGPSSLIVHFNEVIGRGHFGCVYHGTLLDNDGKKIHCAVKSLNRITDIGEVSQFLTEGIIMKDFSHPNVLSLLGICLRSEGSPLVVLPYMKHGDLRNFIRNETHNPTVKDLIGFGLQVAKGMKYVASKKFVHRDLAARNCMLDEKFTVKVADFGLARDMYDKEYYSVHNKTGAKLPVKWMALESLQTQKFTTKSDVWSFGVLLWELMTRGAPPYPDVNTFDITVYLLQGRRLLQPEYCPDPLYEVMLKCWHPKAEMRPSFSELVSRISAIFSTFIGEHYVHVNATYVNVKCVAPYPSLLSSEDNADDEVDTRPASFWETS
Sequence of Hepatocyte growth factor receptor (Homo sapiens, UniProt P08581, M1250T) (P08581 25-1390 M1250T limits assumed): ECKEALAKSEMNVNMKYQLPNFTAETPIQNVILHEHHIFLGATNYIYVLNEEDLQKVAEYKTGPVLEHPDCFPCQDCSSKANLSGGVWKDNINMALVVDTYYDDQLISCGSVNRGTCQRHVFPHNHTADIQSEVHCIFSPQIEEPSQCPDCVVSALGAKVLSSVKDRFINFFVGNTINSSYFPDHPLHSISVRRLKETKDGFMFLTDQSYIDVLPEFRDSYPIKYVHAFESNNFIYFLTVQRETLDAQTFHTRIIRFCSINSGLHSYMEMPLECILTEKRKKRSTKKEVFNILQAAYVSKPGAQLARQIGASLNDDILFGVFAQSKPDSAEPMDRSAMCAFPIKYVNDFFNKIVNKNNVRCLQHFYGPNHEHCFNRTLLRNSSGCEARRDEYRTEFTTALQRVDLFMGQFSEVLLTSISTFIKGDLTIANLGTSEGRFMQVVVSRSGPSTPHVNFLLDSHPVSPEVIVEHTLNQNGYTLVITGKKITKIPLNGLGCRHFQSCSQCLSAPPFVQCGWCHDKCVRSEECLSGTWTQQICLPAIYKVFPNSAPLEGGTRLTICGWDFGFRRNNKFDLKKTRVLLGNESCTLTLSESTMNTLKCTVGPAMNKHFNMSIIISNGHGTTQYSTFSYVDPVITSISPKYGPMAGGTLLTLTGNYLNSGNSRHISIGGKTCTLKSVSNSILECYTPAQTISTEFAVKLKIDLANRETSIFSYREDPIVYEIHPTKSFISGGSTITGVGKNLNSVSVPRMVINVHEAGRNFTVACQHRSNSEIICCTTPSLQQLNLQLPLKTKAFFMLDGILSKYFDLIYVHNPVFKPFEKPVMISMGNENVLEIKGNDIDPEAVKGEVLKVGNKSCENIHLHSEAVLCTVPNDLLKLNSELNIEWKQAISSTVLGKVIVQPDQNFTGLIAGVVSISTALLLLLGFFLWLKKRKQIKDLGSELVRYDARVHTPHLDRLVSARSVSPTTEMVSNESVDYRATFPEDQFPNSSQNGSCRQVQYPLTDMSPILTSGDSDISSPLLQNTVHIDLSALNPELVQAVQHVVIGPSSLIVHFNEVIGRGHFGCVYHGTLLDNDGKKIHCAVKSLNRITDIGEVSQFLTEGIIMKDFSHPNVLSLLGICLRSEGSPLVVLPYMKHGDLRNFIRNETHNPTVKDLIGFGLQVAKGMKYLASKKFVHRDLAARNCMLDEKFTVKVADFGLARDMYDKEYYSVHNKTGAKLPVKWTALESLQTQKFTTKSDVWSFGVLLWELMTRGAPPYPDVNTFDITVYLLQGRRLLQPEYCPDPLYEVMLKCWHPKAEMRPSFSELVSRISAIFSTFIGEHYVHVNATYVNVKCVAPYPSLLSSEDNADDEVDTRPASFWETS
Sequence of Cyclin-dependent kinase 9 (P50750 whole entry): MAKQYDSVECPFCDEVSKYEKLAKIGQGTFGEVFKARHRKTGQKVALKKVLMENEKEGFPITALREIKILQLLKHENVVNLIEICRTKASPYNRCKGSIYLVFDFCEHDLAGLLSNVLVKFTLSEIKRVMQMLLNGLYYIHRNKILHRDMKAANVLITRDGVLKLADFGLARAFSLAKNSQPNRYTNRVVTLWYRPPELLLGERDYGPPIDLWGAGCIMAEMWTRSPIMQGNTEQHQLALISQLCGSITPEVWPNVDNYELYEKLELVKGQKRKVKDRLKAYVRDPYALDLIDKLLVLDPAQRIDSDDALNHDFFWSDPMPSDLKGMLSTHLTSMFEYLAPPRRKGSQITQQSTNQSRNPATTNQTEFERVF
T2 sequence (P08684 whole entry): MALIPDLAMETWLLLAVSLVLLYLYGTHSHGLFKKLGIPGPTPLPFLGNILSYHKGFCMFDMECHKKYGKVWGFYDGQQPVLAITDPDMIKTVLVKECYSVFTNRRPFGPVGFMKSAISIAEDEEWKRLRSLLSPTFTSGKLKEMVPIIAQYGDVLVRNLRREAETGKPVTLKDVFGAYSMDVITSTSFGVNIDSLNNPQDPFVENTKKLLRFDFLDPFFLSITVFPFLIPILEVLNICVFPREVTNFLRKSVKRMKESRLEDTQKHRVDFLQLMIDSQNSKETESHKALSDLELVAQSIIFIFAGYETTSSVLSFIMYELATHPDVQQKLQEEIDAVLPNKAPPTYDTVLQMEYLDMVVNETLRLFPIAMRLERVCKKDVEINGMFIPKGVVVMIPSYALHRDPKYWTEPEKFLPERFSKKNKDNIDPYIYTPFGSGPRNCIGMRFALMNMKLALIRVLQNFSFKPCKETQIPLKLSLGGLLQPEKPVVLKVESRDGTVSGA

Compound	solubility thermodynamic [1]	metabolised at 20 min, 5 µM [2]	IC50 [3]	Papp A→B at 20 µM [4]	IC50 [5]	INH [6]	IC50 [7]	solubility thermodynamic [8]	IC50 [9]	IC50 [10]	logD [11]	Kd [12]	IC50 [13]	IC50 [14]	bioavailability [15]	inhibition [9]	inhibition [10]	IC50 [16]	IC50 [17]	Activity [18]
O=C(NCCN1CCOCC1)Nc1nc2ccc(Sc3nnc4ccc(OC5CCCCCC5)nn34)cc2s1	< 2 µM	36%	15 nM	2 ×10⁻⁶ cm/s	14000 nM	-11.6 %/min	407 nM	–	–	–	–	–	–	–	–	–	–	–	–	–
CCOc1ccc2nnc(Sc3ccc4nc(NC(=O)NCCN5CCOCC5)sc4c3)n2n1	5 µM (≈ 2.5 µg/mL)	51%	3 nM	–	4000 nM	-13.1 %/min	643 nM	460 µM	–	–	–	–	–	–	–	–	–	–	–	–
CCN1CCC(CCNC(=O)Nc2nc3ccc(Sc4nnc5ccc(-c6cccs6)nn45)cc3s2)CC1	< 2 µM	–	2 nM	–	–	–	23 nM	–	29 nM	2.7 nM	3.9	–	–	–	–	–	–	–	–	–
O=C(NCCN1CCOCC1)Nc1nc2ccc(Sc3nnc4ccc(-c5cccc(F)c5)nn34)cc2s1	32 µM (≈ 17.6 µg/mL)	24%	10 nM	0.4 ×10⁻⁶ cm/s	1800 nM	-8.2 %/min	140 nM	1170 µM	–	–	–	8.7 nM	–	–	–	–	–	–	–	–
CCNc1nc2ccc(Sc3nnc4ccc(-c5ccc(F)cc5)nn34)cc2s1	< 2.5 µM	–	15 nM	–	–	–	> 10000 nM	–	15 nM	42 nM	> 4.6	–	> 10000 nM	417 nM	–	–	–	–	–	–
O=C(NCCN1CCOCC1)Nc1nc2ccc(Sc3nnc4ccc(Oc5ccccc5)nn34)cc2s1	< 2 µM	32%	2 nM	0.8 ×10⁻⁶ cm/s	7900 nM	-12.8 %/min	174 nM	–	–	–	–	–	–	–	–	–	–	–	–	–
O=C(CCCN1CCOCC1)Nc1nc2ccc(Sc3nnc4ccc(-c5ccc(F)cc5)nn34)cc2s1	–	–	6 nM	–	–	–	1170 nM	96 µM	2 nM	12 nM	4.3	–	318 nM	93 nM	–	–	–	–	–	–
O=C(Nc1nc2ccc(Sc3nnc4ccc(-c5ccc(F)cc5)nn34)cc2s1)OCCN1CCOCC1	8 µM (≈ 4.41 µg/mL)	–	45 nM	–	–	–	> 10000 nM	245 µM	25 nM	95 nM	4.1	–	6520 nM	–	–	–	–	–	–	–
O=C(NCCN1CCOCC1)Nc1nc2ccc(Sc3nnc4ccc(OC5CCCC5)nn34)cc2s1	< 2 µM	29%	6 nM	2.6 ×10⁻⁶ cm/s	31000 nM	-5.5 %/min	216 nM	–	–	–	–	–	–	–	12%	–	–	–	–	–
COC(=O)Nc1nc2cc(Sc3nnc4ccc(-c5ccc(F)cc5)nn34)ccc2[nH]1	–	–	10 nM	–	–	–	–	–	–	–	3.8	–	–	–	–	Active	Active	2000 nM	> 10000 nM	Toxic
O=C(Nc1nc2ccc(Sc3nnc4ccc(-c5ccc(F)cc5)nn34)cc2s1)C1CC1	< 1 µM	–	3 nM	–	–	–	883 nM	64 µM	4 nM	7 nM	4.7	–	61 nM	13 nM	–	–	–	–	–	–
COCCNC(=O)Nc1nc2cc(OS(=O)(=O)c3c(F)cccc3F)ccc2[nH]1	–	–	5 nM	–	–	–	–	–	–	–	–	–	–	–	–	–	–	–	6 nM	–
Fc1ccc(-c2ccc3nnc(Sc4ccc5nc(NCCN6CCOCC6)sc5c4)n3n2)cc1	< 1 µM	–	20 nM	–	–	–	> 10000 nM	543 µM	13 nM	45 nM	4.1	–	835 nM	455 nM	–	–	–	–	–	–
O=C(NCCN1CCOCC1)Nc1nc2ccc(Sc3nnc4ccc(Oc5cccc(F)c5)nn34)cc2s1	< 2 µM	16%	3 nM	0.8 ×10⁻⁶ cm/s	2000 nM	-12.2 %/min	56 nM	–	–	–	–	–	–	–	–	–	–	–	–	–
O=C(NCCN1CCOCC1)Nc1nc2ccc(Sc3nnc4ccc(NC5CCOCC5)nn34)cc2s1	89 µM (≈ 49.5 µg/mL)	39%	1 nM	0.2 ×10⁻⁶ cm/s	> 40000 nM	-14.2 %/min	217 nM	–	–	–	–	–	–	–	–	–	–	–	–	–
CCN(CC)CCNC(=O)Nc1nc2ccc(Sc3nnc4ccc(-c5ccc(F)cc5)nn34)cc2s1	< 1 µM	–	3 nM	–	–	–	864 nM	1000 µM	10 nM	33 nM	4.15	–	148 nM	71 nM	–	–	–	–	–	–
CCCCOc1ccc2nnc(Sc3ccc4nc(NC(=O)NCCN5CCOCC5)sc4c3)n2n1	< 2 µM	23%	5 nM	0.7 ×10⁻⁶ cm/s	8700 nM	-11.3 %/min	140 nM	–	–	–	–	–	–	–	–	–	–	–	–	–
Nc1nc2ccc(Sc3nnc4ccc(-c5ccc(F)cc5)nn34)cc2s1	–	–	10 nM	–	–	–	> 10000 nM	44 µM	43 nM	81 nM	> 4.6	–	9000 nM	245 nM	–	–	–	–	–	–
COC(=O)Nc1nc2ccc(Sc3nnc4ccc(-c5ccc(F)cc5)nn34)cc2s1	< 1 µM	–	16 nM	–	–	–	> 10000 nM	15 µM	22 nM	91 nM	> 4.6	–	> 10000 nM	–	–	–	–	> 25000 nM	–	Non-Toxic
O=C(NCCN1CCOCC1)Nc1nc2ccc(Sc3nnc4cccnn34)cc2s1	70 µM (≈ 32 µg/mL)	11%	29 nM	–	34000 nM	-2.3 %/min	4800 nM	1070 µM	–	–	–	12 nM	–	–	–	–	–	–	–	–
O=C(NCCN1CCOCC1)Nc1nc2ccc(Sc3nnc4ccc(NC5CC5)nn34)cc2s1	< 2 µM	26%	1 nM	–	200 nM	-3.8 %/min	274 nM	–	–	–	–	–	–	–	–	–	–	–	–	–
O=C(NCCN1CCOCC1)Nc1nc2ccc(Sc3nnc4ccc(OC5CCCCC5)nn34)cc2s1	< 2 µM	23%	2 nM	9.8 ×10⁻⁶ cm/s	2700 nM	-4.6 %/min	252 nM	500 µM	–	–	–	0.6 nM	–	–	17%	–	–	–	–	–
O=C(NCCN1CCOCC1)Nc1nc2ccc(Sc3nnc4ccc(NC5CCCCC5)nn34)cc2s1	< 2 µM	38%	1 nM	–	2900 nM	-9.1 %/min	139 nM	–	–	–	–	–	–	–	–	–	–	–	–	–
O=C(CC1CC1)Nc1nc2ccc(Sc3nnc4ccc(-c5ccc(F)cc5)nn34)cc2s1	< 2 µM	–	4 nM	–	–	–	> 10000 nM	–	13 nM	22 nM	> 4.6	–	> 10000 nM	128 nM	–	–	–	–	–	–
COC(=O)Nc1nc2cc(OS(=O)(=O)c3c(Cl)cccc3Cl)ccc2[nH]1	–	–	23 nM	–	–	–	–	–	–	–	–	–	–	–	–	–	–	2700 nM	1200 nM	–
